miR-122 sensor: inhibitors of miR-122 in Huh7 cells; Huh7 miR-122 Renilla luciferase sensor, 48 h; neutral wells = 0, positive control = 100; activation (reporter increase), % at 12.5 µM; 340,000 compounds, 0.3% hits; AID 602342;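 active = mean replicate activation score at least 90 and every replicate individually at or above 90; inconclusive = only one of the two criteria met; inactive = neither criterion met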;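 note: higher luciferase means less miR-122 activity so hits act as miR-122 inhibitors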
Env fusion inh: inhibitors of HIV Env-mediated cell fusion; 360,000 compounds, 1.1% hits; HeLa-JRFL Env/CEM21 cell fusion, luciferase; inhibition, % at 12.3 µM;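 active = mean replicate inhibition score of at least 50 and every replicate individually at or above 50; inconclusive = only one of the two criteria met; inactive = mean below 50 and not all replicates reaching 50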;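 note: 0% = plate neutral controls and 100% = maraviroc near 300 nM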
INS-1E GSIS act: primary screen for activators of insulin secretion dependent on glucose, INS-1E cells, GLuc reporter luminescence. INS-1E GLuc reporter insulin secretion, 2-3 h. activation, % at 16.6 µM. 370,000 compounds, 0.61% hits. AID 743287;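 active = lowest replicate activation of at least 40%, so every replicate reaches that level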;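 note: 0% = median of neutral control wells and 100% = median of IBMX positive control wells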
Cneo AK release: Cryptococcus neoformans lysis via adenylate kinase release. C. neoformans lysis, adenylate kinase release luminescence, 4 h; normalised: neutral wells 0, clomiphene wells 100. lysis activity, % at 15 µM. 360,000 compounds, 0.2% hits;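 active = mean lysis activity across replicates of at least 80%, whatever share of replicates individually reach that level; inactive = mean lysis activity below 80%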
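Material – log-phase Cryptococcus neoformans yeast cells · Input – 5 × 10^6 yeast cells/mL · Medium – fresh YPD growth medium · Doses – single compound concentration per well · Timing – static 4 h at 37 °C with compound, 1 h detection · Detection – adenylate kinase release luminescence · Read-out – signal increase indicating cell lysis · Control set – Clomiphene as positive lysis control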
Ecoli rRNA inh: selective bacterial rRNA inhibition in E. coli | E. coli WT GFP vs humanized-ribosome RFP mutants, fluorescence, 24 h; hits give low values; DMSO median 0, no signal -100 | GFP signal change (wild-type ribosome), % (no concentration beside the values) | 350,000 compounds, 1.6% hits;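 active = significant combined selectivity score with lowered wild-type GFP, culture density cut under 30%, mutant RFP and density less affected; inactive = any of these conditions unmet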
CFTR F508del cor: correctors of CFTR F508del function in bronchial epithelial cells; 350,000 compounds, 0.36% hits; CFBE cells, YFP halide quenching; stimulated with forskolin plus potentiator P3; % fluorescence drop versus neutral controls; activity (quench increase), % at 7.58 µM;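 active = mean added fluorescence quench of at least 8% versus neutral control, with both replicates also reaching 8%; inconclusive = only one of the mean or replicate conditions met; inactive = mean below 8% and not both replicates reaching 8%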;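 note: cells transiently co-express mutant CFTR-F508del with the halide-sensitive YFP; corrector assay measuring rescue of mutant channel to the surface after 24 h compound exposure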
AID977621: growth inhibition of wild-type GFP E. coli, dose response, H69 mutant RFP, cherry-pick. shares compounds with Ecoli rRNA inh. E. coli wild-type GFP strain growth, fluorescence, 24 h. activity change, negative = inhibition at 50 µM. 1,900 tested, under 10 active;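 active = Wild-type ribosome reporter drop at least double the humanized mutant ribosome reporter drop, growth loss under a set limit; inconclusive = no clear call, values can overlap the other calls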;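 note: wild-type GFP and H69 mutant RFP strains grown together 50/50 in each well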
Starred values were filed as active, the others as inactive; i = inactive; ? = inconclusive; nt = not tested or not shown; [ ] = dose if it differs, or a comment. Most compounds without a hit are left out; they make up all but 3.1% or so of the library.

SMILES	miR-122 sensor	Env fusion inh	INS-1E GSIS act	Cneo AK release	Ecoli rRNA inh	CFTR F508del cor	others
C=CCn1c(O)c(/C=C2/C=CC=N2)c(=O)[nH]c1=O	-1.5	-53.7	27.1	1.1	16.2	nt
CN(Cc1cccc(-c2cccnc2)c1)C(=O)Oc1ccc([N+](=O)[O-])cc1	nt	134.2*	-33.5	nt	-28.8	1.8
CC[n+]1c(-c2ccccc2)c2cc(N)ccc2c2ccc(N)cc21	nt	8.3	-37.8	nt	-33.4	10.0*
COc1ccc(CCN)cc1O	0.6	40.4	4.1	-0.4	8.6	-3.6
Cc1cc(OC(=O)N(C)C)nc(SCc2c(Cl)cccc2Cl)n1	nt	8.8	-9.4	nt	-18.5*	2.8
CCCCn1nnnc1C(CCc1ccccc1)N1CCC(n2c(=O)[nH]c3ccccc32)CC1 (stereo unspecified)	-3.7	-80.7	nt	1.0	nt	2.4
CCC1(O)CCC2C3CCC4=CC(=O)CCC4C3CCC21CC (stereo unspecified)	-9.3	i	-21.0	-0.6	-34.2	4.3
C[C@]12CCC3C(CC[C@H]4C[C@@H](O)CC[C@]34C)[C@H]1CC[C@H]2O (stereo partly specified)	1.3	nt	23.2	-0.6	-20.4*	-4.5	AID977621=-25.8
CCC(c1nnnn1Cc1ccccc1)N1CCC(n2c(=O)[nH]c3ccccc32)CC1 (stereo unspecified)	-0.4	55.3*	-17.4	-13.4	-10.1	-2.2
CC(=O)OC1N=C(c2ccccc2Cl)c2cc(Br)ccc2NC1=O (stereo unspecified)	nt	-1.6	-1.9	nt	-19.8*	-2.3	AID977621=-14.3
O=C(Cc1ccccc1)N1CCCCN2[C@H](C1)[C@H](c1ccc(C#Cc3ccccc3)cc1)[C@@H]2CO	-5.1[16.7 µM]	nt	24.0	-1.3	1.9	-0.9
O=C(Cc1cccnc1)N1CCCCN2[C@@H](CO)[C@H](c3ccc(C#CC4(O)CCCC4)cc3)[C@@H]2C1	9.2[16.7 µM]	nt	11.2	-2.6	3.1	-1.9
C[C@]12CCC3C(CCC4=C/C(=N/OCC(=O)NC(CCC(N)=O)C(=O)O)CC[C@@]43C)C1CCC2O (stereo partly specified)	nt	-0.4	9.9	-2.6	8.0	1.1
CCCCn1c(NS(=O)(=O)c2ccc(C)cc2)c(C(=O)OCC)c2nc3ccccc3nc21	-0.5	6.3	-8.5	1.8	-22.4*	3.1	AID977621=?
O=C(Cc1cccnc1)N1CCCCN2[C@@H](CO)[C@@H](c3ccc(C#CC4CCCC4)cc3)[C@@H]2C1	1.0[16.7 µM]	nt	-18.0	-10.5	-43.9	-1.2
CCOC(=O)c1c(C)n(Cc2ccccc2)c2ccc(O)cc12	nt	7.1	-11.1	nt	-27.4*	-1.1	AID977621=-16
CCC1(C)OC(c2ccccc2)=C/C(=C/C=C2C(=O)NC(=O)NC2=O)O1 (stereo unspecified)	nt	4.9	1.7	nt	25.4	15.3*
CCOC(=O)C1CCCN(c2ccc([N+](=O)[O-])c3nonc23)C1 (stereo unspecified)	nt	3.0	-13.1	nt	32.4	14.5*
FC(F)(F)CN1C[C@@H]2C(c3ccc(Br)cc3)[C@H](C1)N2CC1CC1 (stereo partly specified)	nt	nt	2.9	nt	-56.9	nt
COc1cccc(OC)c1C1=NCC(=O)Nc2c1oc1ccc(Br)cc21	66.2	-177.6	-8.1	-0.9	-28.1*	3.8
CCC1(OC(=O)CN)C(=O)OCc2c1cc1n(c2=O)Cc2cc3ccccc3nc2-1 (stereo unspecified)	-1.1	nt	8.2	0.5	20.9	nt
CCCCn1nnnc1C(C1CC1)N1CCC(n2c(=O)[nH]c3ccccc32)CC1 (stereo unspecified)	-0.4	-105.8	-28.7	-1.3	-19.8*	3.4
CCOC(=O)[C@]12Cc3ccccc3[C@H]1N(C)C(=O)c1cc(OC)ccc12	nt	8.0	37.6	nt	-20.3*	0.3	AID977621=-16.4
COc1ccc(C#Cc2ccc([C@H]3[C@H]4CN(C(=O)Cc5cccnc5)CCCCN4[C@H]3CO)cc2)cc1	-16.0[16.7 µM]	nt	2.4	-0.1	-40.8	-0.4
CCN1[C@@H]2Cn3c(ccc(-c4cccc(OC)c4)c3=O)[C@H]1[C@@H](C(=O)OC)[C@@H]2CO	2.2[16.7 µM]	nt	6.8	-1.5	1.5	-0.1
SMILES	miR-122 sensor	Env fusion inh	INS-1E GSIS act	Cneo AK release	Ecoli rRNA inh	CFTR F508del cor	others
O=C(Cc1ccccc1)N1CCCCN2[C@@H](CO)[C@H](c3ccc(-c4ccccc4)cc3)[C@@H]2C1	-6.1[16.7 µM]	nt	-4.3	5.7	-58.9	-2.3
COc1ccc(-c2ccc([C@@H]3[C@H]4CN(C(=O)Cc5ccccc5)CCCCN4[C@H]3CO)cc2)cc1	3.2[16.7 µM]	nt	5.1	2.3	-48.6	-2.5
Cc1nc(-c2cccc(CN(C)C(=O)Oc3ccc([N+](=O)[O-])cc3)c2)no1	nt	24.2	-10.3	nt	-19.1*	2.1
Cc1nc2ccccc2c(=O)n1-c1ccc(Cl)c(Cl)c1	-1.7	-10.4	40.2*	0.2	0.6	-1.1
COc1ccc(-c2ccc([C@H]3[C@H]4CN(C(=O)Cc5ccccc5)CCCCN4[C@H]3CO)cc2)cc1	13.8[16.7 µM]	nt	-15.5	-0.6	-5.6	-2.6
COc1ccc(CC2c3cc(OC)c(OC)cc3CCN2C)cc1O (stereo unspecified)	-3.2	-4.9	43.1*	-1.8	-2.5	1.8
C[C@@H]1CN([C@@H](C)CO)C(=O)CCCn2cc(nn2)CO[C@@H]1CN(C)C(=O)Oc1ccc2ccccc2c1	0.2[16.7 µM]	-25.8[16.7 µM]	5.3	7.2	-4.2	0.2
O=C(Cc1ccccc1)N1CC2(C1)[C@H](c1ccccc1)[C@@H](CO)N2Cc1cccc(Cl)c1	nt	nt	-14.6	nt	-16.6	2.6
Cc1cccc2nc(-c3ccccc3)c(-c3ccc(CN4CCC(n5c(=O)[nH]c6cc(Cl)ccc65)CC4)cc3)nc12	nt	-48.9	41.9*	nt	nt	-1.9
COc1ccc(OC(=O)N(C)C[C@H]2OCc3ccccc3-c3c(n(C)c4ccccc34)C(=O)N([C@@H](C)CO)C[C@@H]2C)cc1	nt	nt	-13.8	nt	2.5	-2.2
O=C1CN=C(c2ccccc2)c2oc3ccc(Br)cc3c2N1	nt	-303.0	nt	nt	nt	nt
O=C(O)[C@H]1[C@H](CO)[C@H]2Cn3c(ccc(-c4cncnc4)c3=O)[C@@H]1N2C(=O)NC1CCCC1	-3.4[16.7 µM]	nt	3.3	-0.5	2.3	-1.0
CCCCn1c(O)c(/C=C2/C=CC=N2)c(=O)[nH]c1=O	2.7	-12.3	55.7*	-2.2	12.9	-0.2

Source: PubChem BioAssay
